Assay results from ChEMBL document CHEMBL1143997, “Further structural optimization of cis-(6-benzhydryl-piperidin-3-yl)-benzylamine and 1,4-diazabicyclo[3.3.1]nonane derivatives by introducing an exocyclic hydroxyl group: interaction with dopamine, serotonin, and norepinephrine transporters” (Bioorg Med Chem, 2008).

What was measured:
[1] = molecular target: T1, Sodium-dependent dopamine transporter (Rattus norvegicus, UniProt P23977); test: Displacement of [3H]WIN-from DAT in rat striatum
Method in brief: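 Compounds dissolved in DMSO, diluted in 10% DMSO, final 0.5% DMSO. At least five concentrations in triplicate spaced around IC50. IC50 from nonlinear curve fitting, converted to Ki by Cheng-Prusoff. Mean ± SEM of 3–8 independent experiments.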

[2] = molecular target: T1, Sodium-dependent dopamine transporter; test: Inhibition of [3H]dopamine uptake in DAT in rat striatum; type: tissue-based
Method in brief: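 Rat striatal tissue; [3H]DA accumulation measured. Nonspecific uptake defined with 100 uM cocaine. Compounds dissolved in DMSO, final 0.5% DMSO. At least five triplicate concentrations spaced around IC50. Nonlinear curve fit, with Ki from Cheng-Prusoff. Mean ± SEM of 3–8 independent experiments done in triplicate.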

[3] = species on record: Rattus norvegicus; test: Ratio of Ki for SERT to Ki for DAT in rat brain; type: tissue-based
[4] = molecular target: Sodium-dependent serotonin transporter (Rattus norvegicus, UniProt P31652); test: Inhibition of [3H]5HT uptake in SERT in rat cerebral cortex; type: tissue-based
Method in brief: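 Rat cerebral cortex; [3H]5-HT accumulation measured. Nonspecific uptake defined with 10 uM citalopram. Compounds dissolved in DMSO, final 0.5% DMSO. At least five triplicate concentrations spaced around IC50. Nonlinear fit, with Ki by Cheng-Prusoff. Mean ± SEM of 3–8 independent experiments in triplicate.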

[5] = species on record: Rattus norvegicus; test: Ratio of Ki for NET to Ki for DAT in rat brain; type: tissue-based
[6] = molecular target: Sodium-dependent dopamine transporter (Rattus norvegicus) (UniProt P23977); test: Ratio of [3H]DA uptake to [3H]WIN-binding to DAT in rat brain; type: tissue-based
[7] = molecular target: Norepinephrine transporter (Rattus norvegicus, UniProt Q9WTR4); test: Inhibition of [3H]NE uptake in NET in rat cerebral cortex; type: tissue-based
Sequence of Norepinephrine transporter (Q9WTR4 whole entry): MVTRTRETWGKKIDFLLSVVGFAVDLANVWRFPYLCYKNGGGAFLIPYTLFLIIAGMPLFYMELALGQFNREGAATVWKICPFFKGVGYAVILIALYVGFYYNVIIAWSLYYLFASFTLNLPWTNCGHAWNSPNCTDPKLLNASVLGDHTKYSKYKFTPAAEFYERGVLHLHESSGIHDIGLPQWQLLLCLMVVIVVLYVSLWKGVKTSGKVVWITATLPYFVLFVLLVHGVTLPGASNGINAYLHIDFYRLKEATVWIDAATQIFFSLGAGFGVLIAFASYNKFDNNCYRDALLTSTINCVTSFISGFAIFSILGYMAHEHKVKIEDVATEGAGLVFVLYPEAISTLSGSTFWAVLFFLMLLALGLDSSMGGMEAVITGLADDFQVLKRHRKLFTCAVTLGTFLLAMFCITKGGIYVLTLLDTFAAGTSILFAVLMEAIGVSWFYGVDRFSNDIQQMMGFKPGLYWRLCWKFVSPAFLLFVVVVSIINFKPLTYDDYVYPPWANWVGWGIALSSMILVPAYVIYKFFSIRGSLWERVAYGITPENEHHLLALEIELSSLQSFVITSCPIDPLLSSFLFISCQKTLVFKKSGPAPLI

Sequence of Sodium-dependent dopamine transporter (Rattus norvegicus) (P23977 whole entry): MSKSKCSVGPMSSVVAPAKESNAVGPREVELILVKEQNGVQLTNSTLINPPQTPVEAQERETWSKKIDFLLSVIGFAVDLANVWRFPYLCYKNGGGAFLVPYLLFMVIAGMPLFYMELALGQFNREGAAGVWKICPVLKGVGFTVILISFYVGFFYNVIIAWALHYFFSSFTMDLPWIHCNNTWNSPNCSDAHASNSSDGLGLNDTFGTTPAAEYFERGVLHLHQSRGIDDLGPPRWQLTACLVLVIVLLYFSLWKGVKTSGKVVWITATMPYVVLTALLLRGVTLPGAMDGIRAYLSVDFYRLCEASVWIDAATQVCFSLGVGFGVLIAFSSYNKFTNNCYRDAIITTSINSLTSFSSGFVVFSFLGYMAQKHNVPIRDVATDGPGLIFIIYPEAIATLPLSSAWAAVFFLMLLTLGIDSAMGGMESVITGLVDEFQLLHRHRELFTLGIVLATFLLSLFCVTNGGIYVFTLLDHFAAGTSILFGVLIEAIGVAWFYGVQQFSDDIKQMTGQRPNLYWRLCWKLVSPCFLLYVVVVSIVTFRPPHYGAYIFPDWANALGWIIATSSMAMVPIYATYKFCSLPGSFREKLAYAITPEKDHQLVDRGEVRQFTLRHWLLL
T1 sequence (P23977 whole entry): as above
Sequence of Sodium-dependent serotonin transporter (P31652 whole entry): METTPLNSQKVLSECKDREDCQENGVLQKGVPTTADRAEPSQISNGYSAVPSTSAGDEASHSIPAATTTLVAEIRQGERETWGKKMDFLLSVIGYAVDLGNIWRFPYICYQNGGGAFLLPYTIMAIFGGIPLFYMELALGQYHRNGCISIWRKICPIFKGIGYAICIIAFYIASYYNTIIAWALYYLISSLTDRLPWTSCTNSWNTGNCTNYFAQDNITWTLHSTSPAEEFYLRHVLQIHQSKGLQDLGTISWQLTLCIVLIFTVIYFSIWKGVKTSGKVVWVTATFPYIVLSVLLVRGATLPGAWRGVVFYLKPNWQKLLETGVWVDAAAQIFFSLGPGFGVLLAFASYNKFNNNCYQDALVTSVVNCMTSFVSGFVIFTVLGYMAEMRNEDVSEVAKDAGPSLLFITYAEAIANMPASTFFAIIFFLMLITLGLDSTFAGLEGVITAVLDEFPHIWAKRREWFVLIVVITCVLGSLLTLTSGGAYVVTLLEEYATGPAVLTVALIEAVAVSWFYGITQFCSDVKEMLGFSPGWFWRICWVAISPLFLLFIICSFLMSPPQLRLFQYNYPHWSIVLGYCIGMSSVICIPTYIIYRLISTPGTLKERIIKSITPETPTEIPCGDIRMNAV

Structure (SMILES)	Ki [1] [nM]	Ki [2] [nM]	Ratio Ki [3]	Ki [4] [nM]	Ratio Ki [5]	Ratio Ki [6]	Ki [7] [nM]
N#Cc1ccc(CN[C@H]2CC[C@@H](C(c3ccccc3)c3ccccc3)NC2)cc1	11.3	9.1					
O[C@H](Cc1ccccc1)CN1CCN2C[C@@H]1CC[C@H]2C(c1ccccc1)c1ccccc1	148	82.9	135	11200	8.8	0.56	730
O[C@H](CN1CCN2C[C@@H]1CC[C@H]2C(c1ccccc1)c1ccccc1)c1ccccc1	1040	266	35.7	9510	6.5	0.25	1730
O[C@H](CN[C@H]1CC[C@@H](C(c2ccccc2)c2ccccc2)NC1)Cc1ccccc1	28.9		103	2600	9.1	0.87	231
O[C@@H](CN[C@H]1CC[C@@H](C(c2ccccc2)c2ccccc2)NC1)c1ccc(F)cc1			12.2	2900	6		1440
O[C@@H](CN1CCN2C[C@@H]1CC[C@H]2C(c1ccccc1)c1ccccc1)c1ccc(F)cc1	142	66.5	111	7410	4.7	0.46	319
O[C@@H](CCN1CCN2C[C@@H]1CC[C@H]2C(c1ccccc1)c1ccccc1)c1ccc(F)cc1	13.5	8.63	172	1480	48.4	0.63	418
O[C@@H](CN1CCN2C[C@@H]1CC[C@H]2C(c1ccccc1)c1ccccc1)c1ccccc1	228	204	63.2	12900	4.6	0.89	954
O[C@@H](Cc1ccccc1)CN1CCN2C[C@@H]1CC[C@H]2C(c1ccccc1)c1ccccc1	47	16.8	615	10300	15.4	0.35	259
O[C@H](CCN1CCN2C[C@@H]1CC[C@H]2C(c1ccccc1)c1ccccc1)c1ccc(F)cc1	19.9	41.8	284	11900	9.2	2.1	388
O[C@H](CN1CCN2C[C@@H]1CC[C@H]2C(c1ccccc1)c1ccccc1)c1ccc(F)cc1	649	160	45.9	7340	4.5	0.24	728
O[C@@H](CN[C@H]1CC[C@@H](C(c2ccccc2)c2ccccc2)NC1)Cc1ccccc1		10.6		1390		0.78	170
COc1ccc(CN2CCN3C[C@@H]2CC[C@H]3C(c2ccccc2)c2ccccc2)cc1	22.5	18.4					
